Laboratory results taken from ChEMBL document CHEMBL4196176, “Structure-Based Design of MptpB Inhibitors That Reduce Multidrug-Resistant Mycobacterium tuberculosis Survival and Infection Burden in Vivo” (J Med Chem, 2018).
Where a chain is given by its changes, count along the chain named. The source made the active and inactive calls. No cut-off for these calls is given here.

Tests used:
[1] = biological target: T1, Phosphotyrosine protein phosphatase ptpB (Mycobacterium bovis (strain BCG / Pasteur 1173P2)) (UniProt A0A0H3M0T0); assay: Inhibition of Mycobacterium bovis BCG Pasteur ptpB infected in mouse J774A.1 cells assessed as reduction in intracellular bacterial burden at 10 to 120 uM after 72 hrs post infection relative to DMSO-treated control; type: cell-based; details: Mycobacterium tuberculosis variant bovis BCG
T1 sequence (whole entry): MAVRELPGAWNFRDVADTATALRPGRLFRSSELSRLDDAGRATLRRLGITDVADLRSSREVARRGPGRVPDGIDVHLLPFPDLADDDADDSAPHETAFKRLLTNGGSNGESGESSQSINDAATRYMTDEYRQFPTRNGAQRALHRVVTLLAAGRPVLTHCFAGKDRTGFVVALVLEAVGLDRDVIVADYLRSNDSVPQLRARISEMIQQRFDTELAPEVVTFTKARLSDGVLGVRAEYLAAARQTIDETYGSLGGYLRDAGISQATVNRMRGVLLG
Method in brief: (§1)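 J774A.1 mouse macrophages in DMEM with 10% heat-inactivated FBS, seeded at 2 × 10^3/well overnight. Pretreated with inhibitor in DMSO or DMSO alone, then infected with BCG Pasteur at MOI 10:1 for 4 h and washed (time 0). Medium and inhibitor renewed at 24 h. Cells lysed in 0.05% Tween 80 at 72 h; CFU counted on 7H10 after 3 weeks. Triplicate, ≥3 experiments.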

[2] = biological target: T1, Phosphotyrosine protein phosphatase ptpB (Mycobacterium bovis (strain BCG / Pasteur 1173P2)); assay: Inhibition of Mycobacterium bovis BCG Pasteur ptpB infected in mouse J774A.1 cells assessed as reduction in intracellular bacterial burden at 10 to 120 uM after 24 hrs post infection; type: cell-based; details: Mycobacterium tuberculosis variant bovis BCG; method in brief: as §1
[3] = biological target: T1, Phosphotyrosine protein phosphatase ptpB (Mycobacterium bovis (strain BCG / Pasteur 1173P2)); assay: Inhibition of Mycobacterium bovis BCG Pasteur ptpB infected in mouse J774A.1 cells assessed as reduction in intracellular bacterial burden at 80 uM after 72 hrs post infection; type: cell-based; details: Mycobacterium tuberculosis variant bovis BCG; method in brief: as §1
[4] = tested on: Mycobacterium tuberculosis variant bovis BCG; assay: Antibacterial activity against Mycobacterium bovis BCG Pasteur infected in mouse J774A.1 cells assessed as reduction in bacterial burden at 0.3 ug/ml after 72 hrs post infection relative to control; type: functional; parameters: scale not given: the % may be the effect or the level left; method in brief: as §1
[5] = biological target: T2, Phosphotyrosine protein phosphatase (Mycobacterium tuberculosis) (UniProt A0A045ISB3); assay: Inhibition of multi-drug resistant Mycobacterium tuberculosis Beijing-W_565 ptpB infected in human THP1 cells assessed as reduction in intracellular bacterial burden at 20 to 80 uM after 72 hrs post infection relative to DMSO-treated control; type: cell-based
T2 sequence (whole entry): T1 sequence (whole entry) with G105D
Method in brief: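 THP1 cells (1 × 10^6/well) were PMA-treated overnight. Inhibitor (20 or 80 μM, in DMSO) was added in RPMI with 10% FBS before infection with thawed bacteria at MOI 1:1. Washed four times after 3 h; inhibitor re-added at 24 h. At 72 h, cells lysed in 0.05% SDS and CFU plated (duplicate 10-fold dilutions, 7H10, 3 weeks); triplicates.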

[6] = tested on: Mycobacterium tuberculosis variant bovis BCG; assay: Antibacterial activity against Mycobacterium bovis BCG Pasteur infected in mouse J774A.1 cells assessed as reduction in bacterial burden at 0.1 ug/ml after 72 hrs post infection relative to control; type: functional; parameters: scale not given: the % may be the effect or the level left; method in brief: as §1
[7] = biological target: T1, Phosphotyrosine protein phosphatase ptpB (Mycobacterium bovis (strain BCG / Pasteur 1173P2)); assay: Inhibition of Mycobacterium bovis BCG Pasteur ptpB infected in mouse J774A.1 cells assessed as reduction in intracellular bacterial burden up to 500 uM after 72 hrs post infection relative to treated-DMSO control; type: cell-based; details: Mycobacterium tuberculosis variant bovis BCG; method in brief: as §1
[8] = tested on: Mycobacterium tuberculosis variant bovis BCG; assay: Antibacterial activity against Mycobacterium bovis BCG Pasteur assessed as reduction in extracellular growth at 80 uM; type: functional, organism-based
[9] = biological target: T2, Phosphotyrosine protein phosphatase (Mycobacterium tuberculosis); assay: Inhibition of multi-drug resistant Mycobacterium tuberculosis Beijing-W_565 ptpB infected in human THP1 cells assessed as reduction in intracellular bacterial burden at 20 to 100 uM after 72 hrs post infection relative to DMSO-treated control; type: cell-based
Method in brief: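 PMA-differentiated THP1 cells (1 × 10^6/well) in RPMI with 10% FBS. Inhibitor (0, 20 or 80 μM in DMSO) added, then infected with thawed M. tuberculosis at MOI 1:1 for 3 h and washed 4 times. Medium and inhibitor renewed at 24 h. Cells lysed in 0.05% SDS at 72 h; CFU plated in duplicate and counted after 3 weeks. Triplicate.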

[10] = biological target: T1, Phosphotyrosine protein phosphatase ptpB (Mycobacterium bovis (strain BCG / Pasteur 1173P2)); assay: Inhibition of Mycobacterium bovis BCG Pasteur ptpB infected in mouse J774A.1 cells assessed as reduction in intracellular bacterial burden at 5 uM after 72 hrs post infection in presence of isoniazid; type: cell-based; details: Mycobacterium tuberculosis variant bovis BCG; method in brief: as §1
[11] = biological target: T1, Phosphotyrosine protein phosphatase ptpB (Mycobacterium bovis (strain BCG / Pasteur 1173P2)); assay: Inhibition of Mycobacterium bovis BCG Pasteur ptpB infected in mouse J774A.1 cells assessed as reduction in intracellular bacterial burden at 5 uM after 72 hrs post infection in presence of rifampicin; type: cell-based; details: Mycobacterium tuberculosis variant bovis BCG; method in brief: as §1

O=C(O)c1noc(-c2ccccc2)c1-c1cccc(-c2cc(Cl)c(O)c([N+](=O)[O-])c2)c1
inhibition [1]: 81 to 87%
inhibition [2]: Active
inhibition [3]: Active

CO[C@H]1/C=C/O[C@@]2(C)Oc3c(C)c(O)c4c(O)c(c(/C=N/N5CCN(C)CC5)c(O)c4c3C2=O)NC(=O)/C(C)=C\C=C\[C@H](C)[C@H](O)[C@@H](C)[C@@H](O)[C@@H](C)[C@H](OC(C)=O)[C@@H]1C [RIFAMPIN]
Activity [4]: <25%

COC(=O)c1c(O)cccc1OC/C=C/c1cccc(-c2cc(C(=O)O)no2)c1 [ISOXAZOLECARBOXYLIC ACID]
inhibition [5]: Active

NNC(=O)c1ccncc1 [ISONIAZID]
Activity [6]: <25%

O=C(O)c1noc(-c2ccccc2)c1-c1cccc(-c2ccc(O)c(F)c2)c1
inhibition [1]: 81 to 87%
inhibition [2]: Active
inhibition [3]: Active

O=C(O)c1noc(-c2ccccc2)c1-c1cccc(-c2cc(Cl)c(O)c(Cl)c2)c1
inhibition [1]: 81 to 87%
inhibition [2]: Active

Cc1onc(C(=O)O)c1-c1cccc(-c2cc(Cl)c(O)c(Cl)c2)c1
inhibition [7]: < 84%
Activity [8]: inactive
inhibition [9]: < 74%
inhibition [10]: > 93%
inhibition [11]: > 93%

O=C(O)c1noc(-c2ccccc2)c1-c1cccc(-c2ccc(O)c(Cl)c2)c1
inhibition [1]: 81 to 87%
inhibition [2]: Active
inhibition [3]: Active

O=C(O)c1noc(-c2ccccc2)c1-c1cccc(-c2ccc(O)cc2)c1
inhibition [1]: 81 to 87%
inhibition [2]: Active
inhibition [3]: Active
